Laboratory results published in ChEMBL document CHEMBL2331331 (J Med Chem, 2013).

Columns and labels:
HeLa = assay: Cytotoxicity against human HeLa cells assessed as growth inhibition after 72 hrs by MTT assay; type: functional, cell-based
Method in brief: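 MTT viability assay with serial inhibitor dilutions for 72 h at 37 °C, then MTT for 2–4 h and OD read at 570 nm. Leukemia lines were seeded at (1–4) × 10⁴ cells/well and lysed with 20% acidified SDS. Adherent lines were seeded at (2–5) × 10³ cells/well, dosed after 24 h and dissolved in DMSO. Triplicate; mean ± SD.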

[1] = target: Vascular endothelial growth factor receptor 2 (Danio rerio, UniProt Q5GIT4); assay: Inhibition of VEGFR2 in transgenic zebrafish embryo assessed as inhibition of intersegmental vessels formation measured 33 hrs post fertilization by fluorescence microscopic analysis
Method in brief: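 FLK-1:EGFP transgenic zebrafish embryos, 10 per well, exposed at 28.5 °C from 15 to 31 hpf to compound in fish water at 1.25, 2.5 or 5 μM (diluted from a 10 mmol/L DMSO stock); 0.3% DMSO as vehicle control. Embryos were imaged at 33 hpf, and ISVs above the yolk extension were scored for length. n = 11, mean ± SD, ANOVA.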

[2] = target: T1, Receptor-type tyrosine-protein kinase FLT3 (Homo sapiens, UniProt P36888); assay: Inhibition of FLT3 (unknown origin)
T1 sequence (P36888 whole entry): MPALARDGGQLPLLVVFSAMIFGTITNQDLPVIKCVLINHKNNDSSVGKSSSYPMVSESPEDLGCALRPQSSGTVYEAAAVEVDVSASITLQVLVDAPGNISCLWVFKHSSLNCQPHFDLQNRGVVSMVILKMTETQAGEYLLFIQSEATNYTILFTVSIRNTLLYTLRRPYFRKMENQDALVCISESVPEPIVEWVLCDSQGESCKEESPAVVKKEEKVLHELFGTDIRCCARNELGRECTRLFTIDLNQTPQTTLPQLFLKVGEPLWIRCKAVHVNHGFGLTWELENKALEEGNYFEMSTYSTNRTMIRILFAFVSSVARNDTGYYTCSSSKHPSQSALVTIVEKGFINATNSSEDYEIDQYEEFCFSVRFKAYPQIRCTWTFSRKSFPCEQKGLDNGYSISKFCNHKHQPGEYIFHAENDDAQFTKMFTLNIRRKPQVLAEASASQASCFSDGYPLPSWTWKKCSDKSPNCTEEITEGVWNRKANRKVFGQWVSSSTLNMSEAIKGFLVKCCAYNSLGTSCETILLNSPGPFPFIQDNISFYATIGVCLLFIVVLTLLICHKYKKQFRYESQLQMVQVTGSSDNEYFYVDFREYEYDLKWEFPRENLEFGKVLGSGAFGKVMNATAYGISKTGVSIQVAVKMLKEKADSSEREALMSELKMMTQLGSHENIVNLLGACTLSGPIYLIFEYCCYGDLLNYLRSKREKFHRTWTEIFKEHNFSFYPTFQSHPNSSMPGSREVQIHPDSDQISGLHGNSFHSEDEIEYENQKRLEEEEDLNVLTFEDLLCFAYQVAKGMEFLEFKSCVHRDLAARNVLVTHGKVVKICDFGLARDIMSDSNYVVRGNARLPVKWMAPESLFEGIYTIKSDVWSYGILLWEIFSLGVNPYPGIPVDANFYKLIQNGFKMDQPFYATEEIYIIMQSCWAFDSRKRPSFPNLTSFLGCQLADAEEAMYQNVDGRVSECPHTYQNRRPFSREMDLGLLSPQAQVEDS

[3] = target: Receptor-type tyrosine-protein kinase FLT3 (Homo sapiens, UniProt P36888, ITD); assay: Binding affinity to FLT3-ITD mutant (unknown origin)
[4] = target: Vascular endothelial growth factor receptor 2 (Homo sapiens, UniProt P35968); assay: Inhibition of VEGFR2 (unknown origin)
Chain of Vascular endothelial growth factor receptor 2 (Homo sapiens, UniProt P35968) (P35968 whole entry): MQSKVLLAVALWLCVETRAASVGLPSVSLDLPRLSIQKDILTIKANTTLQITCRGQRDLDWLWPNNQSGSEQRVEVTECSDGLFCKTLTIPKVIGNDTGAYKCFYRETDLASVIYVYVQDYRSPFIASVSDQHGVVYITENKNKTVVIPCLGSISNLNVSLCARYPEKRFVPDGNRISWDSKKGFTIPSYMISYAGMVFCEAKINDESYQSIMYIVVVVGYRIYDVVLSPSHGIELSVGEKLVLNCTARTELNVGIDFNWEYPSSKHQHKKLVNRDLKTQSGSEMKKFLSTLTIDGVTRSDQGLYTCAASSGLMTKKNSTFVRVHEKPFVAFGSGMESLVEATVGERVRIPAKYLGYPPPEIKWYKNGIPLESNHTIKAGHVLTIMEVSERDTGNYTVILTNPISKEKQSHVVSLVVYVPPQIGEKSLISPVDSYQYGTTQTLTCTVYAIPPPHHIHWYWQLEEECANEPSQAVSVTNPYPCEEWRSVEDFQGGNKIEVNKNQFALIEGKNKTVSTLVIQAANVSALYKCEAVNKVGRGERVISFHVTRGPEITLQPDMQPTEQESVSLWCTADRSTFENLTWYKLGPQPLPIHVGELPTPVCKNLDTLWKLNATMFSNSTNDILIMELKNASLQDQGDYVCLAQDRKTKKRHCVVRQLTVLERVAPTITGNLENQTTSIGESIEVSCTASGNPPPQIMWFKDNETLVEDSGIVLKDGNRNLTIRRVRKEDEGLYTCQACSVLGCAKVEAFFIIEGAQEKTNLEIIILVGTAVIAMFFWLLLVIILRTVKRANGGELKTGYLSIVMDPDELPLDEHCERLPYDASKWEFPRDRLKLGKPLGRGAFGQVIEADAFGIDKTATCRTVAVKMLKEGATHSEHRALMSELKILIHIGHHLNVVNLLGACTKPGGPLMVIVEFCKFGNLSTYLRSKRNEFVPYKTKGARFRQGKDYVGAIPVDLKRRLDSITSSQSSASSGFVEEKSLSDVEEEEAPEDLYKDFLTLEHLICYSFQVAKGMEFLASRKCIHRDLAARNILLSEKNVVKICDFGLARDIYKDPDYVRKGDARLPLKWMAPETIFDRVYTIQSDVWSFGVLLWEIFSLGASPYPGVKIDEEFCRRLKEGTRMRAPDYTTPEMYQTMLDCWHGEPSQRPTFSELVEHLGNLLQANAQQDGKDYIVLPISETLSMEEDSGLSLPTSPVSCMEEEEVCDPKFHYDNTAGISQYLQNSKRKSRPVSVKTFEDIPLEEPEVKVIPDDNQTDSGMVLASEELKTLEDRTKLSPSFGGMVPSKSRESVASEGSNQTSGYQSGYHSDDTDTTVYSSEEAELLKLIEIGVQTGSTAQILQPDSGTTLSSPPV

Chain of Vascular endothelial growth factor receptor 2 (Danio rerio, UniProt Q5GIT4) (Q5GIT4 whole entry): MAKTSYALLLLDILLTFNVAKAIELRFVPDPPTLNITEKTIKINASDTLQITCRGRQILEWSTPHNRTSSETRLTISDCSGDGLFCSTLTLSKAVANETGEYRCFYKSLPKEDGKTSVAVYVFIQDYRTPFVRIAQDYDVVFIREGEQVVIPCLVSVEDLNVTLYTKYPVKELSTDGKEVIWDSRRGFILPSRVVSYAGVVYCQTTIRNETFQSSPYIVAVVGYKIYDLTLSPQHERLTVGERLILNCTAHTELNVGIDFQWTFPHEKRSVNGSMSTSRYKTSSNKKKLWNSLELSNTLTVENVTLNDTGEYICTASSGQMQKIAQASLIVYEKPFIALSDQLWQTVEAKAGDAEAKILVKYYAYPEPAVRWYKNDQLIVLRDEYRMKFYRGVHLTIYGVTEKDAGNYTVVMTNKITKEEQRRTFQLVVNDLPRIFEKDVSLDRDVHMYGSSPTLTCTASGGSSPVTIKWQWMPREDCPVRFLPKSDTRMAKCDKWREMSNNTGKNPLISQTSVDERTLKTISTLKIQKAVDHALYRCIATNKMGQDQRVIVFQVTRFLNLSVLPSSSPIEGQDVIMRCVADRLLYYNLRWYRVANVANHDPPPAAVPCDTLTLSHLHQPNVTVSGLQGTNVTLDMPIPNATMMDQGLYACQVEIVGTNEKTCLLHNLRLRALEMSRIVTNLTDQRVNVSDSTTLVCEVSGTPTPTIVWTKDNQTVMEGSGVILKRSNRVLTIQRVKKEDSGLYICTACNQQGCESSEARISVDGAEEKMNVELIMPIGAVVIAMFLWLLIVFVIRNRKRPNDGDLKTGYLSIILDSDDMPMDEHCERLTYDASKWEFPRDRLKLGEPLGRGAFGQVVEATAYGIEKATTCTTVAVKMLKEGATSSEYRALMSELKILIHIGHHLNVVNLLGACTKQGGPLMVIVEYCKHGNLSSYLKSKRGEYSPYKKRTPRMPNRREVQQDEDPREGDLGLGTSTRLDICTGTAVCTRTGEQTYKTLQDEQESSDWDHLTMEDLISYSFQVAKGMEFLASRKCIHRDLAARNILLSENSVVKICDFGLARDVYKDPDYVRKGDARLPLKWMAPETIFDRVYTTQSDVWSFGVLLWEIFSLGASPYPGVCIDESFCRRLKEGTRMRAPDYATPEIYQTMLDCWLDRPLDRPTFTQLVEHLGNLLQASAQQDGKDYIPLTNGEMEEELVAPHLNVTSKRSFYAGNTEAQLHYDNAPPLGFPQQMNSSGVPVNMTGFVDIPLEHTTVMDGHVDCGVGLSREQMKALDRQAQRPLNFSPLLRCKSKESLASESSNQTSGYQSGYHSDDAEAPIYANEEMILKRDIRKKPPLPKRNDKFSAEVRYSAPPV

Structure (SMILES)	IC50 [1]	IC50 [2]	Kd [3]	IC50 [4]	IC50 (HeLa)
O=C(Cc1ccc(Br)cc1)Nc1cccc(Oc2ncnc3n[nH]cc23)c1	> 100 µM				> 10 µM
O=C(Nc1ccccc1)Nc1ccc(Oc2ncnc3n[nH]cc23)cc1	20.2 µM				> 10 µM
O=C(Nc1ccc(Oc2ncnc3[nH]ncc23)cc1)Nc1ccc(C(F)(F)F)cc1	1.2 µM	0.032 µM	0.91 µM	0.038 µM	> 10 µM
O=C(Nc1ccc(Br)cc1)Nc1ccc(Oc2ncnc3[nH]ncc23)cc1	74.7 µM				> 10 µM
O=C(Cc1ccc(C(F)(F)F)cc1)Nc1cccc(Oc2ncnc3[nH]ncc23)c1	> 100 µM				> 10 µM
O=C(Nc1ccc(F)cc1)Nc1ccc(Oc2ncnc3[nH]ncc23)cc1	89.4 µM				> 10 µM
O=C(Nc1ccc(Br)cc1)Nc1ccc(Nc2ncnc3n[nH]cc23)cc1	> 100 µM				> 10 µM
CC(C)c1cccc(NC(=O)Nc2ccc(Oc3ncnc4n[nH]cc34)cc2)c1	7.73 µM				> 10 µM
Cn1ncc2c(Oc3ccc(NC(=O)Nc4ccc(C(F)(F)F)cc4)cc3)ncnc21	> 100 µM				> 10 µM
O=C(Nc1ccc(Br)cc1)Nc1cccc(Oc2ncnc3[nH]ncc23)c1	> 100 µM				> 10 µM
CC(NC(=O)Nc1ccc(Oc2ncnc3n[nH]cc23)cc1)c1ccccc1 (stereo not given)	> 98.2 µM				> 10 µM
CC(NC(=O)Nc1ccc(Nc2ncnc3[nH]ncc23)cc1)c1ccccc1 (stereo not given)	> 100 µM				> 10 µM
O=C(Nc1ccc(C(F)(F)F)cc1)Nc1cccc(Oc2ncnc3[nH]ncc23)c1	> 100 µM				> 10 µM
O=C(Nc1ccc(Oc2ncnc3n[nH]cc23)cc1)c1ccc(Br)cc1	74.7 µM				> 10 µM
COc1cccc(NC(=O)Nc2ccc(Oc3ncnc4n[nH]cc34)cc2)c1	82 µM				> 10 µM
O=C(Nc1ccc(Oc2ncnc3n[nH]cc23)cc1)NC1CCCCC1	> 100 µM				> 10 µM
COc1cccc(NC(=O)Nc2ccc(Nc3ncnc4[nH]ncc34)cc2)c1	> 100 µM				> 10 µM
COc1cccc(NC(=O)Nc2ccc(Oc3ncnc4c3cnn4C)cc2)c1	> 100 µM				> 10 µM
CNC(=O)c1cc(Oc2ccc(NC(=O)Nc3ccc(Cl)c(C(F)(F)F)c3)cc2)ccn1 [SORAFENIB]	2.6 µM				4.16 µM
O=C(Nc1ccc(Nc2ncnc3[nH]ncc23)cc1)Nc1ccc(C(F)(F)F)cc1	> 100 µM				> 10 µM

Further lines, with some results ahead:

IC50 [1]	IC50 [2]	Kd [3]	IC50 [4]	Structure (SMILES)	IC50 (HeLa)
> 100 µM				O=C(Nc1cccc(Oc2ncnc3n[nH]cc23)c1)c1ccc(C(F)(F)F)cc1	> 10 µM
> 100 µM				O=C(NCC1CCCCC1)Nc1ccc(Oc2ncnc3[nH]ncc23)cc1	> 10 µM
16.6 µM				O=C(Nc1ccc(Oc2ncnc3[nH]ncc23)cc1)Nc1cccc(F)c1	> 10 µM
1.05 µM		0.0066 µM		O=C(Nc1ccc(Oc2ncnc3[nH]ncc23)cc1)Nc1cccc(C(F)(F)F)c1	> 10 µM
> 100 µM				O=C(Nc1cccc(Oc2ncnc3[nH]ncc23)c1)c1ccc(Br)cc1	> 10 µM
74.7 µM				O=C(Cc1ccc(Br)cc1)Nc1ccc(Oc2ncnc3n[nH]cc23)cc1	> 10 µM
5.18 µM				O=C(Nc1ccc(Oc2ncnc3n[nH]cc23)cc1)Nc1cc(C(F)(F)F)cc(C(F)(F)F)c1	> 10 µM
8.46 µM				O=C(Nc1ccc(Oc2ncnc3[nH]ncc23)cc1)Nc1ccc(C(F)(F)F)cc1Cl	> 10 µM
17.8 µM				O=C(Nc1ccc(Oc2ncnc3n[nH]cc23)cc1)Nc1cccc(OC(F)(F)F)c1	> 10 µM
98.8 µM				Cc1cccc(NC(=O)Nc2ccc(Oc3ncnc4[nH]ncc34)cc2)c1C	> 10 µM
> 100 µM				O=C(Nc1ccc(Oc2ncnc3n[nH]cc23)cc1)Nc1cccnc1	> 10 µM
> 100 µM				O=C(Nc1ccc(Oc2ncnc3[nH]ncc23)cc1)Nc1ccc(N2CCOCC2)cc1	> 10 µM
> 100 µM				Cc1cccc(NC(=O)Nc2ccc(Nc3ncnc4n[nH]cc34)cc2)c1C	> 10 µM
